# Test results published in ChEMBL document CHEMBL1145044, “Novel cationic transport agents for oligonucleotide delivery into primary leukemic cells” (J Med Chem, 2003).
# What was measured:
# [1] = Relative uptake of ODN in BM2 cells incubated with 0.25 uMol/L of P32-labeled v-myb antisense ODN for 2 hr at a concentration of 2.5 uMol/L; type: functional, Gallus gallus
# How it was run: (§1)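 Cells were seeded at 1 × 10^6 per well in medium with 10% serum one day ahead. 0.25 µM ³²P-end-labeled v-myb antisense ODN was complexed with agent (final 2.5 µM) in serum-free medium for 30 min at room temperature. Cells were then exposed for 2 h at 37 °C or 41 °C depending on cell type. Membrane-bound ODN was stripped by acid-salt elution. Cells were lysed in proteinase K buffer and counted by liquid scintillation. Uptake is relative to free ODN, mean of ≥3 independent experiments.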
# [2] = Cytotoxicity for relative cell viability compared to untreated control in BM2 cells by MTT assay; type: functional, cell-based, Gallus gallus
# How it was run: (§2)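 MTT reduction by cells exposed to transport agent alone, expressed relative to untreated control cells (100%). The value reported is the agent concentration at which relative viability falls to 50%.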
# [3] = Relative uptake of ODN in Primary leukemic cells(PLC) incubated with 0.25 uMol/L of P32-labeled v-myb antisense ODN for 2 hr at a concentration of 2.5 uMol/L; type: functional, Gallus gallus; how it was run: as §1
# [4] = Cytotoxicity for relative cell viability compared to untreated control in Primary leukemic cells(PLC) by MTT assay; type: functional, cell-based, Gallus gallus; how it was run: as §2
# [5] = Apparent association constant was determined; type: ADME
# [6] = Cytotoxicity for relative cell viability compared to untreated control in CEF cells by MTT assay; type: functional, cell-based, Gallus gallus
K ass [5],Compound,Relative ODN uptake [1],IC50 [2],Relative ODN uptake [3],IC50 [4],IC50 [6]
268000 M⁻¹,I.I.I.I.O=C(NCCNC1=NCCCN1)c1ccc(-c2c3nc(c(-c4ccc(C(=O)NCCNC5=NCCCN5)cc4)c4ccc([nH]4)c(-c4ccc(C(=O)NCCNC5=NCCCN5)cc4)c4ccc([nH]4)c(-c4ccc(C(=O)NCCNC5=NCCCN5)cc4)c4nc2C=C4)C=C3)cc1,10.8,> 20 uM l-1,43.2,> 20 uM l-1,> 20 uM l-1
–,CCC1=C(C)C2=N/C1=C\c1[nH]c(c(CCC(=O)NCCOCCOCCN)c1C)/C=c1\[nH]/c(c(CC)c1CC)=C\c1[nH]c(c(C)c1CCC(=O)NCCOCCOCCN)/C=C1\N=C(C2)C(C)=C1CC,–,–,4.4,14 uM l-1,10 uM l-1
–,C[N+](C)(C)Cc1ccc(-c2c3nc(c(-c4ccc(C[N+](C)(C)C)cc4)c4ccc([nH]4)c(-c4ccc(C[N+](C)(C)C)cc4)c4ccc([nH]4)c(-c4ccc(C[N+](C)(C)C)cc4)c4nc2C=C4)C=C3)cc1.[Cl-].[Cl-].[Cl-].[Cl-],2.5,10 uM l-1,4.2,12 uM l-1,10 uM l-1
–,CCC1=C(C)C2=N/C1=C\c1[nH]c(c(CCC(=O)N(C)CC(O)C(O)C(O)C(O)CO)c1C)/C=c1\[nH]/c(c(CC)c1CC)=C\c1[nH]c(c(C)c1CCC(=O)N(C)CC(O)C(O)C(O)C(O)CO)/C=C1\N=C(C2)C(C)=C1CC (configuration not stated),–,10 uM l-1,9.1,4.2 uM l-1,10 uM l-1
–,Cl.Cl.Cl.Cl.O=C(NCC1CCN2CCC(CO)N=C2N1)c1ccc(-c2c3nc(c(-c4ccc(C(=O)NCC5CCN6CCC(CO)N=C6N5)cc4)c4ccc([nH]4)c(-c4ccc(C(=O)NCC5CCN6CCC(CO)N=C6N5)cc4)c4ccc([nH]4)c(-c4ccc(C(=O)NCC5CCN6CCC(CO)N=C6N5)cc4)c4nc2C=C4)C=C3)cc1 (configuration not stated),–,15 uM l-1,13.4,> 20 uM l-1,15 uM l-1
–,CCC1=C(C)C2=N/C1=C\c1[nH]c(c(CCC(=O)NCCc3c[nH]cn3)c1C)/C=c1\[nH]/c(c(CC)c1CC)=C\c1[nH]c(c(C)c1CCC(=O)NCCc1c[nH]cn1)/C=C1\N=C(C2)C(C)=C1CC,–,–,2.1,8.5 uM l-1,8.5 uM l-1
–,Br.OC[C@@H]1CCN2CC[C@@H](CO)NC2N1,2.5,–,0.77,8.5 uM l-1,–
–,I.NCCNC1=NCCCN1,5.1,–,3.2,> 20 uM l-1,20 uM l-1
2.2e+06 M⁻¹,Cc1ccc(-c2c3nc(c(-c4ccc(C[N+](C)(C)C)cc4)c4ccc([nH]4)c(-c4ccc(C)cc4)c4ccc([nH]4)c(-c4ccc(C[N+](C)(C)C)cc4)c4nc2C=C4)C=C3)cc1.[Cl-].[Cl-],16.7,> 20 uM l-1,67.5,> 20 uM l-1,> 20 uM l-1
–,CCc1c(C(=O)NC(=N)N)[nH]c(Cc2[nH]c(C(=O)NC(=N)N)c(CC)c2C)c1C.Cl.Cl,1.3,> 10 uM l-1,1.8,> 20 uM l-1,15 uM l-1
–,C[n+]1ccc(-c2c3nc(c(-c4cc[n+](C)cc4)c4ccc([nH]4)c(-c4cc[n+](C)cc4)c4ccc([nH]4)c(-c4cc[n+](C)cc4)c4nc2C=C4)C=C3)cc1 [TMPYP4],3.8,–,1.2,> 20 uM l-1,15 uM l-1
